Assay results published in ChEMBL document CHEMBL4261487, “Small structural changes of the imidazopyridine diacylglycerol acyltransferase 2 (DGAT2) inhibitors produce an improved safety profile” (Medchemcomm, 2017).
Converted amounts (≈) assume the structure as drawn. Values belong to the compound of their own block, whether it stands above or below them.

Assays:
Rattus norvegicus [1] = test: Unbound Cmax in Wistar Han IGS rat at 10 mg/kg, po qd administered for 14 days; type: ADME, organism-based; details: in vivo, 336 h
Method in brief: (§1)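 Wistar Han rats were dosed orally once daily for 14 days (exploratory, 5/sex/dose) or 1 month (toxicity, 10/sex/dose). Toxicokinetic satellite animals (3–4/sex/dose) were used, and steady-state systemic exposure is given as the mean of male and female values combined.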

Rattus norvegicus [2] = test: Unbound Cmax in Wistar Han IGS rat at 100 mg/kg, po qd administered for 14 days; type: ADME, organism-based; details: in vivo, 336 h; method in brief: as §1
Rattus norvegicus [3] = test: Unbound AUC in Wistar Han IGS rat at 100 mg/kg, po qd administered for 14 days; type: ADME, organism-based; details: in vivo, 336 h; method in brief: as §1
Rattus norvegicus [4] = test: Toxicity in Wistar Han IGS rat at 10 mg/kg, po qd administered for 14 days; type: organism-based; details: in vivo, 336 h
Method in brief: (§2)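 Wistar Han rats, daily oral dosing for 14 days (5/sex/dose) or 1 month (10/sex/dose); microscopic findings reported as incidence by sex, plus organ weights.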

Rattus norvegicus [5] = test: Unbound AUC in Wistar Han IGS rat at 300 mg/kg, po qd administered for 1 month; type: ADME, organism-based; details: in vivo; method in brief: as §1
Rattus norvegicus [6] = test: Toxicity in Wistar Han IGS rat at 30 mg/kg, po qd administered for 1 month; type: organism-based; details: in vivo; method in brief: as §2
Rattus norvegicus [7] = test: Toxicity in Wistar Han IGS rat assessed as increase in heart weight at 60 to 300 mg/kg, po qd administered for 1 month; type: organism-based; details: in vivo; method in brief: as §2
Canis familiaris [8] = test: Toxicity in telemetered beagle dog assessed as change in left ventricular parameters and activity level at 5 mg/kg administered via oral gavage measured over 24 hrs; type: organism-based, Canis lupus familiaris; details: in vivo
Canis familiaris [9] = test: Toxicity in beagle dog at 75 mg/kg, po qd administered for 14 days; type: organism-based, Canis lupus familiaris; details: in vivo, 336 h
Canis familiaris [10] = test: Toxicity in telemetered beagle dog assessed as change in ECG intervals at 5 mg/kg administered via oral gavage measured over 24 hrs; type: organism-based, Canis lupus familiaris; details: in vivo
Rattus norvegicus [11] = test: Toxicity in Wistar Han IGS rat assessed as gastric ulcer at 500 mg/kg, po qd administered for 14 days; type: organism-based; details: in vivo, 336 h; method in brief: as §2
Rattus norvegicus [12] = test: Toxicity in Wistar Han IGS rat assessed as gastric smooth muscle degeneration at 500 mg/kg, po qd administered for 14 days; type: organism-based; details: in vivo, 336 h; method in brief: as §2
Canis familiaris [13] = test: Unbound Cmax in beagle dog at 5 mg/kg, po qd administered for 1 month; type: ADME, organism-based, Canis lupus familiaris; details: in vivo
Method in brief: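 One-month dog toxicity study with once-daily oral dosing. Toxicity groups were 2/sex/dose, and unbound peak exposure was taken from toxicokinetic sampling.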

Canis familiaris [14] = test: Unbound Cmax in beagle dog at 50 mg/kg, po qd administered for 1 month; type: ADME, organism-based, Canis lupus familiaris; details: in vivo
Method in brief: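 Beagle dogs were given the compound orally once daily for 1 month in a toxicity study, with 2 dogs per sex per dose group. Plasma exposure was measured at steady state across the 24 h dosing interval.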

Canis familiaris [15] = test: Unbound Cmax in beagle dog at 100 to 150 mg/kg, po qd administered for 1 month; type: ADME, organism-based, Canis lupus familiaris; details: in vivo
Method in brief: (§3)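 Beagle dogs were dosed orally once daily in a 14-day exploratory study or 1-month toxicity studies. Steady-state systemic exposure over the 24 h dosing interval is reported as the mean of male and female values combined.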

Canis familiaris [16] = test: Unbound AUC in beagle dog at 5 mg/kg, po qd administered for 1 month; type: ADME, organism-based, Canis lupus familiaris; details: in vivo; method in brief: as §3
Canis familiaris [17] = test: Unbound AUC in beagle dog at 50 mg/kg, po qd administered for 1 month; type: ADME, organism-based, Canis lupus familiaris; details: in vivo; method in brief: as §3
Canis familiaris [18] = test: Toxicity in beagle dog assessed as decrease in food consumption at 100 mg/kg, po qd administered starting on day 11 post 150 mg/kg dosing period and continuing for 20 days; type: organism-based, Canis lupus familiaris; details: in vivo, 480 h
Canis familiaris [19] = test: Toxicity in beagle dog assessed as increase in heart rate at 50 to 150 mg/kg, po qd administered for 1 month; type: organism-based, Canis lupus familiaris; details: in vivo
Rattus norvegicus [20] = test: In vivo inhibition of DGAT2 in Wistar Han IGS rat assessed as coverage of in vitro IC50 for rat DGAT2 at 10 mg/kg, po qd administered for 14 days; type: functional; parameters: scale not given: the % may be the effect or the level left
Method in brief: (§4)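 Wistar Han rats, once-daily oral dosing for 14 days (exploratory, 5/sex/dose) or 1 month (10/sex/dose); toxicokinetics in 3–4/sex/dose with sexes combined; coverage is the average % above rat DGAT2 IC50 at steady state over the 24 h dosing interval.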

Rattus norvegicus [21] = test: In vivo inhibition of DGAT2 in Wistar Han IGS rat assessed as coverage of in vitro IC50 for rat DGAT2 at 60 mg/kg, po qd administered for 1 month; type: functional; parameters: scale not given: the % may be the effect or the level left; method in brief: as §4
Canis familiaris [22] = test: In vivo inhibition of DGAT2 in beagle dog assessed as coverage of in vitro IC50 for dog DGAT2 at 2 mg/kg, po qd administered for 1 month; type: functional, Canis lupus familiaris; parameters: scale not given: the % may be the effect or the level left
Method in brief: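 Beagle dogs, once-daily oral dosing for 14 days or 1 month; systemic exposure with sexes combined; coverage is the average % above dog DGAT2 IC50 at steady state over the 24 h dosing interval.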

Canis familiaris [23] = test: Toxicity in telemetered beagle dog assessed as increase in heart rate at 10 mg/kg administered via oral gavage measured over 24 hrs; type: organism-based, Canis lupus familiaris; details: in vivo
Canis familiaris [24] = test: Toxicity in telemetered beagle dog assessed as increase in systolic pressure at 25 mg/kg administered via oral gavage measured over 24 hrs; type: organism-based, Canis lupus familiaris; details: in vivo
Canis familiaris [25] = test: Toxicity in telemetered beagle dog assessed as increase in heart rate at 20 mg/kg, iv administered as single bolus dose over 2 mins; type: organism-based, Canis lupus familiaris; details: in vivo
Canis familiaris [26] = test: Toxicity in telemetered beagle dog assessed as increase in diastolic pressure at 25 mg/kg administered via oral gavage measured over 24 hrs; type: organism-based, Canis lupus familiaris; details: in vivo
[27] = Apparent intrinsic clearance in rat hepatocytes assessed per million cells; type: ADME, cell-based, Hepatocyte
[28] = Apparent intrinsic clearance in dog hepatocytes assessed per million cells; type: ADME, cell-based, Canis lupus familiaris, Hepatocyte
[29] = Drug metabolism in human liver microsomes assessed as fraction of UGT-mediated glucuronidation preincubated for 5 mins followed by addition of NADPH regenerating system and measured after 2.5 to 60 mins; type: ADME
Method in brief: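 Fractions of metabolism attributed to CYP oxidation and UGT glucuronidation were derived from human liver microsomal incubations. For the glucuronidation arm, microsomes were supplemented with the UGT cofactor UDP-glucuronic acid.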

[30] = Thermodynamic solubility of the compound at pH 6.5; type: physicochemical; details: buffer, read-out: Therm_solubility
[31] = Half life in beagle dog at 1 mg/kg, iv; type: ADME, organism-based, Canis lupus familiaris; details: in vivo
[32] = Plasma clearance in beagle dog at 1 mg/kg, iv; type: ADME, organism-based, Canis lupus familiaris
[33] = Oral bioavailability in beagle dog at 5 mg/kg; type: ADME, organism-based, Canis lupus familiaris; details: in vivo
Rattus norvegicus [34] = test: In vivo DGAT2 inhibition in po dosed sucrose-fed rat assessed as decrease in plasma triglyceride levels after 2 hrs; type: functional, organism-based
Method in brief: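 Rats fed a high-sucrose diet, single oral dose of test article or vehicle; plasma TG measured in tail-vein blood 2 h post dose; n = 7–8 per group; results as percent change from vehicle group, one-way ANOVA with Dunnett's test.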

Canis familiaris [35] = test: Toxicity in telemetered beagle dog assessed as increase in systolic pressure at 50 mg/kg administered via oral gavage measured during 4 hrs of post dosing; type: organism-based, Canis lupus familiaris; details: in vivo
Canis familiaris [36] = test: Toxicity in telemetered beagle dog assessed as increase in diastolic pressure at 50 mg/kg administered via oral gavage measured during 4 hrs of post dosing; type: organism-based, Canis lupus familiaris; details: in vivo
Canis familiaris [37] = test: Toxicity in telemetered beagle dog assessed as increase in systolic pressure at 25 mg/kg administered via oral gavage measured during 4 hrs of post dosing; type: organism-based, Canis lupus familiaris; details: in vivo
Canis familiaris [38] = test: Toxicity in telemetered beagle dog assessed as increase in diastolic pressure at 5 mg/kg administered via oral gavage measured during 4 hrs of post dosing; type: organism-based, Canis lupus familiaris; details: in vivo

SMILES: CS(=O)(=O)O.O=C([C@@H]1CCCN(c2ccc3nc(C4(n5cc(Cl)cn5)CC4)[nH]c3n2)C1)N1CCCC1
- fCmax (Rattus norvegicus [1]): 390 nM
- fCmax (Rattus norvegicus [2]): 4.65 µM
- fAUC (Rattus norvegicus [3]): 25600 ng·h/mL
- Activity (Rattus norvegicus [4]): Non-Toxic
- fAUC (Rattus norvegicus [5]): 62500 ng·h/mL
- Activity (Rattus norvegicus [6]): Non-Toxic
- Activity (Rattus norvegicus [7]): Toxic
- Activity (Canis familiaris [8]): Non-Toxic
- Activity (Canis familiaris [9]): Non-Toxic
- Activity (Canis familiaris [10]): Non-Toxic
- Activity (Rattus norvegicus [11]): Toxic
- Activity (Rattus norvegicus [12]): Toxic
- fCmax (Canis familiaris [13]): 1010 nM
- fCmax (Canis familiaris [14]): 12.7 µM
- fCmax (Canis familiaris [15]): 16.3 µM
- fAUC (Canis familiaris [16]): 1120 ng·h/mL
- fAUC (Canis familiaris [17]): 57500 ng·h/mL
- Activity (Canis familiaris [18]): Non-Toxic
- Activity (Canis familiaris [19]): Toxic
- Activity (Rattus norvegicus [20]): 75%
- Activity (Rattus norvegicus [21]): 98%
- Activity (Canis familiaris [22]): 60%
- Activity (Canis familiaris [23]): 4 to 10 bpm
- Activity (Canis familiaris [24]): 5 mmHg
- Activity (Canis familiaris [25]): 27 bpm
- Activity (Canis familiaris [26]): Non-Toxic

- CLH(app) [27]: 12.7 µL/min
- CLH(app) [28]: 8.4 µL/min
- Ratio [29]: 0.39
- solubility thermodynamic [30]: 285 µg/mL (≈ 666 µM)
- half-life [31]: 3.2 h
- clearance [32]: 4 mL/min/kg
- bioavailability [33]: 75%
SMILES: C[C@@H](c1nc2ccc(N3CCC[C@@H](C(=O)N4CCCC4)C3)nc2[nH]1)n1cc(Cl)cn1
- inhibition (Rattus norvegicus [34]): Dose-dependent effect
- Activity (Canis familiaris [35]): 5 mmHg
- Activity (Canis familiaris [36]): 6 mmHg
- Activity (Canis familiaris [37]): 6 mmHg
- Activity (Canis familiaris [38]): 4 to 6 mmHg
